{"source": "ChEMBL document CHEMBL1772977", "about": "“Synthesis and biological evaluation of novel 4-benzylpiperazine ligands for sigma-1 receptor imaging” (Bioorg Med Chem, 2011)", "assay_type_in_all_cases": "ADME, organism-based", "key": {"Mus musculus [1]": {"system": "Mus musculus", "test": "Biodistribution in ICR mouse small intestine at 1 uCi, iv after 60 mins postinjection", "conditions": "in vivo, 1 h", "summary_of_the_method": "(§1)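 Female ICR mice (18–22 g, n = 5) received HPLC-purified radiotracer by tail vein (0.1 mL). They were killed by cervical fracture at the stated times. Blood and organs were removed, weighed and gamma-counted. Uptake expressed as percent injected dose per gram of tissue (%ID/g), given as mean with SD.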"}, "Lung [2]": {"system": "Lung", "test": "Biodistribution in ICR mouse lung at 1 uCi, iv after 15 mins postinjection", "conditions": "in vivo, 0.25 h", "summary_of_the_method": "as §1"}, "Thyroid gland [3]": {"system": "Thyroid gland", "test": "Biodistribution in ICR mouse thyroid at 1 uCi, iv after 15 mins postinjection", "conditions": "in vivo, 0.25 h", "summary_of_the_method": "(§2)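 Female ICR mice (18–22 g, n = 5) received HPLC-purified radioiodinated tracer by tail vein (0.1 mL, 1 µCi). They were killed by cervical fracture at 15, 30, 60, 120 or 240 min post-injection. Blood and organs were removed, weighed and gamma-counted. Uptake is expressed as %ID/g, mean ± SD, n = 4–5.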"}, "Stomach [4]": {"system": "Stomach", "test": "Biodistribution in ICR mouse stomach at 1 uCi, iv measured per organ after 120 mins postinjection", "conditions": "in vivo, 2 h"}, "Stomach [5]": {"system": "Stomach", "test": "Biodistribution in ICR mouse stomach at 1 uCi, iv measured per organ after 15 mins postinjection", "conditions": "in vivo, 0.25 h"}, "Liver [6]": {"system": "Liver", "test": "Biodistribution in ICR mouse liver at 1 uCi, iv after 240 mins postinjection", "conditions": "in vivo, 4 h", "summary_of_the_method": "as §1"}, "Spleen [7]": {"system": "Spleen", "test": "Biodistribution in ICR mouse spleen at 1 uCi, iv after 120 mins postinjection", "conditions": "in vivo, 2 h", "summary_of_the_method": "as §1"}, "Mus musculus [8]": {"system": "Mus musculus", "test": "Biodistribution in ICR mouse small intestine at 1 uCi, iv after 30 mins postinjection", "conditions": "in vivo, 0.5 h", "summary_of_the_method": "as §1"}, "Heart [9]": {"system": "Heart", "test": "Biodistribution in ICR mouse heart at 1 uCi, iv after 30 mins postinjection", "conditions": "in vivo, 0.5 h", "summary_of_the_method": "as §1"}, "Thyroid gland [10]": {"system": "Thyroid gland", "test": "Biodistribution in ICR mouse thyroid at 1 uCi, iv after 240 mins postinjection", "conditions": "in vivo, 4 h", "summary_of_the_method": "as §2"}, "Heart [11]": {"system": "Heart", "test": "Biodistribution in ICR mouse heart at 1 uCi, iv after 240 mins postinjection", "conditions": "in vivo, 4 h", "summary_of_the_method": "as §1"}, "Mus musculus [12]": {"system": "Mus musculus", "test": "Biodistribution in ICR mouse small intestine at 1 uCi, iv after 120 mins postinjection", "conditions": "in vivo, 2 h", "summary_of_the_method": "as §1"}, "Spleen [13]": {"system": "Spleen", "test": "Biodistribution in ICR mouse spleen at 1 uCi, iv after 30 mins postinjection", "conditions": "in vivo, 0.5 h", "summary_of_the_method": "as §1"}, "Brain [14]": {"system": "Brain", "test": "Biodistribution in ICR mouse brain at 1 uCi, iv after 240 mins postinjection", "conditions": "in vivo, 4 h", "summary_of_the_method": "as §1"}, "Spleen [15]": {"system": "Spleen", "test": "Biodistribution in ICR mouse spleen at 1 uCi, iv after 60 mins postinjection", "conditions": "in vivo, 1 h", "summary_of_the_method": "as §1"}, "Muscle tissue": {"system": "Muscle tissue", "test": "Biodistribution in ICR mouse muscle at 1 uCi, iv after 15 mins postinjection", "conditions": "in vivo, 0.25 h", "summary_of_the_method": "as §1"}, "Liver [16]": {"system": "Liver", "test": "Biodistribution in ICR mouse liver at 1 uCi, iv after 60 mins postinjection", "conditions": "in vivo, 1 h", "summary_of_the_method": "as §1"}, "Kidney": {"system": "Kidney", "test": "Biodistribution in ICR mouse kidney at 1 uCi, iv after 120 mins postinjection", "conditions": "in vivo, 2 h", "summary_of_the_method": "as §1"}, "Liver [17]": {"system": "Liver", "test": "Biodistribution in ICR mouse liver at 1 uCi, iv after 15 mins postinjection", "conditions": "in vivo, 0.25 h", "summary_of_the_method": "as §1"}, "Brain [18]": {"system": "Brain", "test": "Biodistribution in ICR mouse brain at 1 uCi, iv after 30 mins postinjection", "conditions": "in vivo, 0.5 h", "summary_of_the_method": "as §1"}, "Thyroid gland [19]": {"system": "Thyroid gland", "test": "Biodistribution in ICR mouse thyroid at 1 uCi, iv after 60 mins postinjection", "conditions": "in vivo, 1 h", "summary_of_the_method": "as §2"}, "Heart [20]": {"system": "Heart", "test": "Biodistribution in ICR mouse heart at 1 uCi, iv after 120 mins postinjection", "conditions": "in vivo, 2 h", "summary_of_the_method": "as §1"}, "Brain [21]": {"system": "Brain", "test": "Biodistribution in ICR mouse brain at 1 uCi, iv after 60 mins postinjection", "conditions": "in vivo, 1 h", "summary_of_the_method": "as §1"}, "Mus musculus [22]": {"system": "Mus musculus", "test": "Biodistribution in ICR mouse small intestine at 1 uCi, iv after 15 mins postinjection", "conditions": "in vivo, 0.25 h", "summary_of_the_method": "as §1"}, "Spleen [23]": {"system": "Spleen", "test": "Biodistribution in ICR mouse spleen at 1 uCi, iv after 15 mins postinjection", "conditions": "in vivo, 0.25 h", "summary_of_the_method": "as §1"}, "Brain [24]": {"system": "Brain", "test": "Biodistribution in ICR mouse brain at 1 uCi, iv after 120 mins postinjection", "conditions": "in vivo, 2 h", "summary_of_the_method": "as §1"}, "Lung [25]": {"system": "Lung", "test": "Biodistribution in ICR mouse lung at 1 uCi, iv after 240 mins postinjection", "conditions": "in vivo, 4 h", "summary_of_the_method": "as §1"}, "Blood": {"system": "Blood", "test": "Biodistribution in ICR mouse blood at 1 uCi, iv after 60 mins postinjection", "conditions": "in vivo, 1 h", "summary_of_the_method": "as §1"}}, "data": [{"molecule": "[125I]c1ccc(CN2CCN(Cc3ccc4c(c3)OCO4)CC2)cc1", "values": [{"measurement": "Drug uptake", "setting": "Mus musculus [1]", "result": 7.45, "unit": "% ID/g"}, {"measurement": "Drug uptake", "setting": "Lung [2]", "result": 12.49, "unit": "% ID/g"}, {"measurement": "Drug uptake", "setting": "Thyroid gland [3]", "result": 6.55, "unit": "% ID/g"}, {"measurement": "Drug uptake", "setting": "Stomach [4]", "result": 2.54, "unit": "%ID"}, {"measurement": "Drug uptake", "setting": "Stomach [5]", "result": 2.32, "unit": "%ID"}, {"measurement": "Drug uptake", "setting": "Liver [6]", "result": 3.95, "unit": "% ID/g"}, {"measurement": "Drug uptake", "setting": "Spleen [7]", "result": 4.79, "unit": "% ID/g"}, {"measurement": "Drug uptake", "setting": "Mus musculus [8]", "result": 10.21, "unit": "% ID/g"}, {"measurement": "Drug uptake", "setting": "Heart [9]", "result": 2.79, "unit": "% ID/g"}, {"measurement": "Drug uptake", "setting": "Thyroid gland [10]", "result": 1.22, "unit": "% ID/g"}, {"measurement": "Drug uptake", "setting": "Heart [11]", "result": 0.75, "unit": "% ID/g"}, {"measurement": "Drug uptake", "setting": "Mus musculus [12]", "result": 10.73, "unit": "% ID/g"}, {"measurement": "Drug uptake", "setting": "Spleen [13]", "result": 6.53, "unit": "% ID/g"}, {"measurement": "Drug uptake", "setting": "Brain [14]", "result": 2.09, "unit": "% ID/g"}, {"measurement": "Drug uptake", "setting": "Spleen [15]", "result": 5.7, "unit": "% ID/g"}, {"measurement": "Drug uptake", "setting": "Muscle tissue", "result": 2.35, "unit": "% ID/g"}, {"measurement": "Drug uptake", "setting": "Liver [16]", "result": 5.68, "unit": "% ID/g"}, {"measurement": "Drug uptake", "setting": "Kidney", "result": 7.82, "unit": "% ID/g"}, {"measurement": "Drug uptake", "setting": "Liver [17]", "result": 9, "unit": "% ID/g"}, {"measurement": "Drug uptake", "setting": "Brain [18]", "result": 4.96, "unit": "% ID/g"}, {"measurement": "Drug uptake", "setting": "Thyroid gland [19]", "result": 1.53, "unit": "% ID/g"}, {"measurement": "Drug uptake", "setting": "Heart [20]", "result": 1.24, "unit": "% ID/g"}, {"measurement": "Drug uptake", "setting": "Brain [21]", "result": 4.63, "unit": "% ID/g"}, {"measurement": "Drug uptake", "setting": "Mus musculus [22]", "result": 5.77, "unit": "% ID/g"}, {"measurement": "Drug uptake", "setting": "Spleen [23]", "result": 6.68, "unit": "% ID/g"}, {"measurement": "Drug uptake", "setting": "Brain [24]", "result": 3.75, "unit": "% ID/g"}, {"measurement": "Drug uptake", "setting": "Lung [25]", "result": 2.69, "unit": "% ID/g"}, {"measurement": "Drug uptake", "setting": "Blood", "result": 0.81, "unit": "% ID/g"}]}]}
